{"source": "paper PMC2582146", "about": "(Biochemistry, 2008)", "key": {"full-length CAL": {"biological_target": "full-length CAL (Homo sapiens, UniProt Q9HD26)", "experiment": "Fluorescence polarization direct binding, full-length CAL", "conditions": "30 nM reporter titrated with full-length CAL", "in_short": "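Direct titration: full-length CAL pre-incubated 10–30 min at room temperature in FP buffer (storage buffer 25 mM Tris pH 8.5, 150 mM NaCl, 0.02% NaN3, 0.1 mM ATP, plus 0.1 mg/mL bovine IgG, 0.5 mM Thesit) containing fluorescent peptide. Serially diluted into the same buffer, then 10 min incubation and 15 min equilibration at 24 °C. Polarization read at ex 485/em 525 nm.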"}, "CAL PDZ domain (CALP) [1]": {"biological_target": "T1, CAL PDZ domain (CALP) (Homo sapiens, UniProt Q9HD26)", "experiment": "Fluorescence polarization competition binding, CALP with F*C-GBG4_10 reporter"}, "CAL PDZ domain (CALP) [2]": {"biological_target": "T1, CAL PDZ domain (CALP)", "experiment": "Fluorescence polarization competition binding, CALP with F*C-SSR5_10 reporter", "in_short": "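Competition FP using fluorescein-5-maleimide-labelled Cys-peptide reporter in FP buffer: storage buffer (25 mM Tris pH 8.5, 150 mM NaCl, 0.02% NaN3, 0.1 mM TCEP or 1 mM DTT) plus 0.1 mg/mL bovine IgG and 0.5 mM Thesit. Unlabelled Cys-peptides titrated into reporter–protein mix, 15 min at 24 °C. Ex 485/em 525 nm. Ki fit with free protein from exact cubic solution, using known reporter Kd.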"}, "[3]": {"biological_target": "T2, NHERF1 PDZ2 domain (N1P2) (Homo sapiens, UniProt O14745)", "T2 sequence (O14745 132-299)": "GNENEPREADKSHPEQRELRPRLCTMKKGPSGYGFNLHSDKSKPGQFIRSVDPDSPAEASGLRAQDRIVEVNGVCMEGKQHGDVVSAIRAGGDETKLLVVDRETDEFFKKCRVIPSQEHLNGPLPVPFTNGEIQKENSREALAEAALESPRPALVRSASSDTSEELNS", "experiment": "Fluorescence polarization direct binding, NHERF1 PDZ2", "conditions": "titration with increasing N1P2"}, "[4]": {"biological_target": "T3, NHERF1 PDZ1 domain (N1P1) (Homo sapiens, UniProt O14745)", "T3 sequence (O14745 1-139)": "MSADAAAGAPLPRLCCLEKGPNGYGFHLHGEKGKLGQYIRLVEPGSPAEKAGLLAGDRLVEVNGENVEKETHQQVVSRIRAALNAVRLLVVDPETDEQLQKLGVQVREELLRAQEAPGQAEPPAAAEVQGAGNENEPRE", "experiment": "Fluorescence polarization direct binding, NHERF1 PDZ1", "conditions": "titration with increasing N1P1"}}, "note": "No end group written: not given here."}
{"compound": "CC(C)C[C@H](NC(=O)[C@H](CCCNC(=N)N)NC(=O)[C@@H](NC(=O)[C@H](CC(=O)O)NC(=O)[C@H](CCC(N)=O)NC(=O)[C@@H](NC(=O)[C@H](CCC(=O)O)NC(=O)[C@H](CCC(=O)O)NC(=O)[C@H](CCC(=O)O)NC(=O)[C@@H](NC(=O)c1ccc2c(c1)C(=O)OC21c2ccc(O)cc2Oc2cc(O)ccc21)[C@@H](C)O)C(C)C)[C@@H](C)O)C(=O)O", "note": "[F*-CFTR10]", "values": [{"measurement": "interaction in FP titration", "setting": "full-length CAL", "value": "too weak to be fit"}]}
{"compound": "CREKKFFSTIL [C-GBG4_10]", "values": [{"measurement": "Ki", "setting": "CAL PDZ domain (CALP) [1]", "value": "109 ± 12", "unit": "µM"}, {"measurement": "Ki", "setting": "CAL PDZ domain (CALP) [2]", "value": "63 ± 15", "unit": "µM"}]}
{"compound": "F*C-SCR6: fluorescent reporter peptide with a scrambled sequence (C(fluorescein‑5‑maleimide)QVTLDR)", "values": [{"measurement": "FP shift of reporter", "setting": "[3]", "value": "neither domain caused an FP shift"}, {"measurement": "FP shift of reporter", "setting": "[4]", "value": "neither domain caused an FP shift"}]}
